Screening data as filed in PubChem.
Sampled rows, rich in hits. Any-hit rate of the full collection: about 0.99%.
LYPLA2 counter – blocks human lysophospholipase 2, a PME1 counter-screen. recombinant LYPLA2, FP-Rh probe fluorescence polarization. hit rate 0.38% among 320,000. O95372. inhibition, % at 5.9 µM;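 active = inhibition above the screen-wide mean plus 3 SD, limit set per campaign, cut at about 26% in these data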;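 also: 0% = LYPLA2 with DMSO and 100% = wells lacking LYPLA2 enzyme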
Target sequence (O95372 whole entry, looked up): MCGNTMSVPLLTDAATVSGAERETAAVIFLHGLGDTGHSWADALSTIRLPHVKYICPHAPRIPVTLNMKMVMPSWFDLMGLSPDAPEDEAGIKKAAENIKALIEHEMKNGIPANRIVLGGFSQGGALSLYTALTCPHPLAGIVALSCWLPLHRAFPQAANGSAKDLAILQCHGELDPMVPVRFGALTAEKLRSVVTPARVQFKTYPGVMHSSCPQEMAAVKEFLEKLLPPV
Fam108B counter – counter-screen for RBBP9 inhibitors: inhibitors of mouse Fam108B; hit rate 0.33% among 300,000; inhibition, % at 9.51 µM; recombinant Fam108B, FP-Rh probe fluorescence polarization;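 active = inhibition above the screen mean inhibition plus 3 SD, computed separately per campaign, cut at about 18% in these data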;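 also: inhibitors lower polarization as less probe binds the enzyme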
RBBP9 inh – inhibitors of human serine hydrolase RBBP9; recombinant RBBP9, FP-Rh probe fluorescence polarization; inhibition, % at 7.94 µM; hit rate 0.2% among 220,000; AID 1515;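 active = inhibition above the campaign mean of all tested compounds plus 3 SD, cut at about 14% in these data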;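 also: plate controls were DMSO wells with RBBP9 for no effect and wells lacking RBBP9 protein for full effect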
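Measured by – fluorescence polarization · Test system – RBBP9 protein · Input – 2.5 µM RBBP9 dispensing solution, before mixing · Measure – percent inhibition from mP, scaled between DMSO and no-protein wells · Benchmarks – DMSO-treated enzyme wells and wells lacking RBBP9 · Times – preincubation 30 min plus labeling 45 min at 25 °C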
LYPLA1 inh – counter-screen for PME1 inhibitors: inhibitors of human LYPLA1 | recombinant LYPLA1, FP-Rh probe fluorescence polarization | inhibition, % at 5.9 µM | hit rate 0.16% among 320,000;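 active = inhibition above the mean of all tested compounds plus 3 SD, set per campaign, cut at about 14% in these data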;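 also: inhibitors block serine hydrolase probe labeling of LYPLA1 so polarization falls; 0% = enzyme with DMSO and 100% = wells lacking LYPLA1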
PME-1 primary – PME-1 (human) inhibition; Q9Y570; inhibition, % at 5.9 µM; recombinant PME-1, FP-Rh probe fluorescence polarization; hit rate 0.53% among 320,000; AID 2130;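 active = inhibition above the campaign mean of all compounds plus 3 SD, cut at about 26% in these data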;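 also: competitive labeling of PME-1 active site by serine hydrolase directed probe; 0% = PME-1 with DMSO and 100% = wells lacking PME-1 enzyme; inhibitors block probe labeling so polarization falls and inhibition rises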
Target sequence (Q9Y570 whole entry, looked up): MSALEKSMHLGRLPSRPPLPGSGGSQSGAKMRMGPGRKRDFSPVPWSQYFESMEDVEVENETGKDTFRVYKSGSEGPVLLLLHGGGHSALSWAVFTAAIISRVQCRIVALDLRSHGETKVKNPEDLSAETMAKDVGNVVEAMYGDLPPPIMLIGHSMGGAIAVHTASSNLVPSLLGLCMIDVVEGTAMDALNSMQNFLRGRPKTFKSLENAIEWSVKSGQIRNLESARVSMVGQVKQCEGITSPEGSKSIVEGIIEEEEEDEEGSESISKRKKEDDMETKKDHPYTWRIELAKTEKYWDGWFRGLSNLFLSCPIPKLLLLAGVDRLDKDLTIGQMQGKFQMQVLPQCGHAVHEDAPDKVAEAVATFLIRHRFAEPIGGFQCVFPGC
LYPLA2 confirm – counter-screen for PME1 inhibitors: confirmation of human LYPLA2 inhibitors. shares compounds with LYPLA2 counter. recombinant LYPLA2, FP-Rh probe fluorescence polarization. inhibition, % at 5.9 µM. hit rate 72% among 1,100. AID 2232;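 active = mean inhibition across replicates above the hit cutoff set in the primary screen, cut at about 26% in these data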;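 also: blocked labeling of the enzyme by serine hydrolase FP-Rh probe lowers polarization; 0% = enzyme with DMSO and 100% = wells lacking LYPLA2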
LYPLA2 gel ABPP – LYPLA2 (human) inhibition, late stage results; shares compounds with LYPLA2 counter; rhLYPLA2 in mouse brain proteome, gel ABPP FP-Rh; inhibition, % at 20 µM; hit rate 30% among 150; AID 652029;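 active = inhibition of LYPLA2 enzyme probe labeling above about 50%, limit read from the data; inactive = inhibition below that limit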;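 also: loss of FP-Rh probe labeling of the LYPLA2 gel band measured as band density; 0% = DMSO only control band and 100% = blank gel background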
Active calls of the source: *; · = no result given.

SMILES	LYPLA2 counter	Fam108B counter	RBBP9 inh	LYPLA1 inh	PME-1 primary	LYPLA2 confirm	others
CCN(CC)S(=O)(=O)c1ccc(N2CCOCC2)c(NC(=O)c2cc(=O)[nH]c3ccccc23)c1	35.8*	-2.3	5.0	-1.1	-5.0	43.0*
CCOc1ccc(-n2c(=S)sc3c(=O)n(-c4ccccc4)c(SC)nc32)cc1	55.9*	0.3	·	-3.6	-5.7	-2.0
COc1ccc(N2CCN(C(=O)CCS(=O)(=O)c3ccc(OC)cc3)CC2)cc1	8.1	3.5	-5.3	0.4	-3.5	·
CC1=NN(c2ccc(C)cc2C)C(=O)C1C(c1ccccc1O)C1C(=O)N(c2ccc(C)cc2C)N=C1C (stereo not drawn)	5.2	-2.3	-1.1	-1.4	-0.4	·
O=[N+]([O-])c1ccc(CN2CCN(c3ccc([N+](=O)[O-])cc3)CC2)cc1	47.2*	0.8	·	7.6	-2.3	31.3*
COc1ccc(NC(=S)N2CCN(c3ccc([N+](=O)[O-])cc3)CC2)cc1OC	35.5*	5.0	-0.8	14.0	4.7	29.1*
Cc1ccccc1N=Nc1c(C)[nH]n(C(N)=S)c1=O	3.2	4.1	4.8	-1.8	-3.4	·
CC(=O)N1CCN(CC(=O)Nc2ccc([N+](=O)[O-])cc2Br)CC1	2.2	1.1	-2.1	1.6	-7.0	·
COC(=O)C1=C(CS(=O)(=O)c2ccccc2)NC(=O)NC1c1ccc(OC)c(OC)c1 (stereo not drawn)	31.6*	-0.2	·	-1.7	-3.5	-0.9
Cc1ccc(S(=O)(=O)Nc2ccc3c(c2)n(C)c(=O)n3C)c(C)c1	-10.4	-3.6	1.0	-7.6	-7.5	·
Cc1ccc2c(c1)Oc1ccccc1C=C2C(=O)O	-6.0	1.1	-4.4	-0.2	2.6	·
O=C(CN1CCN(C/C=C/c2ccccc2)CC1)Nc1cc([N+](=O)[O-])ccc1Cl	30.9*	1.1	-5.3	21.7*	3.8	28.5*
C=C(C(=O)Oc1ccccc1C(C)(C)C)c1ccccc1	-12.3	·	·	-9.5	-13.4	·
COCCn1c(=O)[nH]c2cc(C(=O)NCCN3CCN(c4cccc(Cl)c4)CC3)ccc2c1=O	44.6*	0.2	-16.0	5.5	-5.0	35.6*
Clc1ccc2c(N/N=C/c3ccc(Br)cc3)ccnc2c1	-2.0	0.3	-2.0	-4.7	11.1	·
CC(CCC(C)C)=NNC(=S)Nc1cc(S(=O)(=O)N2CCOCC2)ccc1N1CCOCC1	·	·	·	·	·	·	LYPLA2 gel ABPP=60.0*
COc1ccc(N2CCN(C(=O)c3ccc(NC(=O)C4=CSCCO4)cc3)CC2)cc1	34.8*	0.8	·	-4.1	4.9	38.1*
O=C1C2CCCCN2C(=O)N1CCCCN1CCN(c2ccc([N+](=O)[O-])cc2)CC1 (stereo not drawn)	30.9*	3.5	-1.4	5.7	1.0	16.0
COc1ccc(S(=O)(=O)CCC(=O)N2CCN(c3ccc([N+](=O)[O-])cc3)CC2)cc1	54.9*	-0.9	·	9.5	3.3	58.4*	LYPLA2 gel ABPP=25.0
O=C(NCC(=O)N1CC=C(c2ccccc2)CC1)c1ccco1	-12.3	1.7	·	-4.2	-2.4	·
C=CCn1c(=O)c2ccccc2n2c(SCc3nnc(-c4ccccc4Br)o3)nnc12	-5.1	-0.2	-8.9	2.7	-1.6	·
O=C1c2ccc(Oc3ccc4c(c3)C(=O)N(CCCCO)C4=O)cc2C(=O)N1CCCCO	29.4*	-6.7	-3.8	1.0	-4.8	34.8*
COc1ccc(C(=O)N2CCN(c3cccc(Cl)c3)CC2)cc1	8.2	0.6	-3.1	2.5	-7.2	·
Cc1cc(NC(=O)CN2CCN(C/C=C/c3ccccc3)CC2)c([N+](=O)[O-])cc1C	4.9	-1.7	-7.2	0.8	-4.2	·
Cc1cc(C)c(OCC(=O)Nc2ccc(N3CCOCC3)cc2)c(Br)c1	27.8*	2.2	·	2.1	6.0	1.0
SMILES	LYPLA2 counter	Fam108B counter	RBBP9 inh	LYPLA1 inh	PME-1 primary	LYPLA2 confirm	others
CS(=O)(=O)Nc1ccc(N2CCN(c3ccc(C(F)(F)F)cn3)CC2)nc1	84.1*	2.5	-7.7	8.5	2.3	82.6*	LYPLA2 gel ABPP=72.0*
CCCCCCCCCCCCCCCC[n+]1cccc2ccccc21	32.5*	12.6	0.4	7.9	9.2	57.2*
Nc1nnc(SCC(=O)c2ccc([N+](=O)[O-])cc2)s1	29.2*	4.7	-0.4	-2.2	4.0	13.7
Cc1ccc(S(=O)(=O)CCC(=O)N2CCN(c3ccc([N+](=O)[O-])cc3)CC2)cc1	39.4*	-2.1	·	9.0	5.8	34.8*
CCOc1ccc(-c2c(=O)n(OCc3ccccn3)c3ccccc3[n+]2[O-])cc1	24.1	0.1	-6.8	0.8	-1.9	·
CC(C)CCn1c(=O)c2sccc2n2c(CCCC(=O)N3CCC(N4CCCCC4)CC3)nnc12	27.9*	-0.7	·	5.8	6.6	3.1
c1ccc(-c2nnc(-c3ccco3)o2)cc1	-4.5	0.5	-9.4	-2.5	4.1	·
CCOC(=O)CSc1nc(N)c(C(=O)Nc2ccc(N(C)C)cc2)s1	9.3	1.1	4.0	0.2	-0.6	·
Cn1ccnc1C1CCCCN1C(=O)c1cc(COc2ccc(F)cc2F)on1 (stereo not drawn)	1.4	-4.5	-1.1	0.4	2.8	·
O=C(C1CCN(c2nnc(N3CCCC3=O)s2)CC1)N1CCN(Cc2ccc3c(c2)OCO3)CC1	·	·	1.1	·	·	·
O=C(C1CCN(c2nnc(-n3cccc3)s2)CC1)N1CCN(Cc2ccc3c(c2)OCO3)CC1	34.5*	1.0	-3.6	3.8	-1.6	46.1*
O=C(Nc1cccc([N+](=O)[O-])c1)Nc1cccc([N+](=O)[O-])c1	-24.6	-5.3	-13.3	-21.2	-6.6	·
Nc1ccc(Oc2ccc([N+](=O)[O-])cc2[N+](=O)[O-])cc1	54.3*	0.9	0.0	2.3	3.5	57.5*	LYPLA2 gel ABPP=1.0
COc1cc(C2Oc3cc(C4Oc5cc(O)cc(O)c5C(=O)C4O)ccc3OC2CO)ccc1O (stereo not drawn)	59.8*	1.9	-1.1	10.1	-2.1	69.3*	LYPLA2 gel ABPP=75.0*
O=C(CN1C(=O)c2cccnc2Oc2ccc(Cl)cc21)NC1CCCCC1	1.3	2.2	·	0.5	-2.4	·
COc1ccc(Oc2ccc(N/C=C3\CCCC3=O)cc2)cc1	38.5*	1.0	-6.1	6.6	10.3	37.0*
COCC(=O)N1CCC(Oc2ccc(C(=O)NC3Cc4ccccc4C3)cc2)CC1	-3.6	-3.1	·	-3.4	0.1	·
COc1ccccc1C1c2[nH]c3ccccc3c2CCN1Cc1ccc(NC(C)=O)s1 (stereo not drawn)	-1.6	4.0	-2.2	-0.9	-1.4	·
C#CCOCCOCCOCCNc1nc(N2CCN(C(=O)CCCCCCCCCCNC(=O)Cn3cc(C[C@@H](C)O)nn3)CC2)nc(N2CCN(C(=O)CCCCCCCCCCNC(=O)[C@@H]([C@H](C)CC)n3cc(CCCCCN)nn3)CC2)n1	30.5*	-2.5	·	0.2	-0.1	28.0*
Cc1nc([N+](=O)[O-])c(Br)n1CC(=O)c1ccc2ccccc2c1	31.3*	-4.3	-1.7	0.6	1.5	30.1*
